Source: PMC3774010 (Cancer research, 2013)

Key:
[1] = test system: H157 cells; experiment: SRB cell growth assay, H157; format: cell-based, human
Summary of the method: (§1)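 Cells seeded at 6×10^3–8×10^3 per well, grown overnight, then exposed 72 h to test compound (0, 0.5, 1, 2, 5, 10, 30 µM). Surviving fraction measured by sulforhodamine B protein staining; IC50 calculated from the dose series. Data given as mean ± S.D.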

[2] = test system: A549 cells; experiment: SRB cell growth assay, A549; format: cell-based, human; conditions: A549, 72 h
Summary of the method: as §1

[3] = test system: H1299 cells; experiment: SRB cell growth assay, H1299; format: cell-based, human
Summary of the method: as §1

[4] = target: Bcl2 (Homo sapiens, UniProt P10415); experiment: Competition fluorescence polarization assay with Bak BH3 peptide, Bcl2; format: binding; conditions: 0.1~500nM
Sequence of Bcl2 (P10415 whole entry): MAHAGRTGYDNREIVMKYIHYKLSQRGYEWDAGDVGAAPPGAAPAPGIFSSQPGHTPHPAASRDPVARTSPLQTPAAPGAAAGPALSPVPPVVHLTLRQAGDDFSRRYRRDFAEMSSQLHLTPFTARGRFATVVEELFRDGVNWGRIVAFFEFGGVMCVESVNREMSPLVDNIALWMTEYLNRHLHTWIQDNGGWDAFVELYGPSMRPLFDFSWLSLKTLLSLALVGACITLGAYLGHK

[5] = target: T1, Bfl-1/A1 (Homo sapiens, UniProt Q16548); experiment: Competition fluorescence polarization assay with Bak BH3 peptide, Bfl-1/A1; format: binding; conditions: 0.1~500nM
T1 sequence (Q16548 1-175): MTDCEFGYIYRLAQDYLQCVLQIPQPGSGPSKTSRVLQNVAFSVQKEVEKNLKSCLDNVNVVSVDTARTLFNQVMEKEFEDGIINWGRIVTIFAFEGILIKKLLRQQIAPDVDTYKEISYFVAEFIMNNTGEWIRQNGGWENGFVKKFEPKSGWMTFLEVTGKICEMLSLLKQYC

[6] = target: Mcl-1 (Homo sapiens, UniProt Q07820); experiment: Competition fluorescence polarization assay with Bak BH3 peptide, Mcl-1; format: binding; conditions: 0.1~500nM
Sequence of Mcl-1 (Q07820 whole entry): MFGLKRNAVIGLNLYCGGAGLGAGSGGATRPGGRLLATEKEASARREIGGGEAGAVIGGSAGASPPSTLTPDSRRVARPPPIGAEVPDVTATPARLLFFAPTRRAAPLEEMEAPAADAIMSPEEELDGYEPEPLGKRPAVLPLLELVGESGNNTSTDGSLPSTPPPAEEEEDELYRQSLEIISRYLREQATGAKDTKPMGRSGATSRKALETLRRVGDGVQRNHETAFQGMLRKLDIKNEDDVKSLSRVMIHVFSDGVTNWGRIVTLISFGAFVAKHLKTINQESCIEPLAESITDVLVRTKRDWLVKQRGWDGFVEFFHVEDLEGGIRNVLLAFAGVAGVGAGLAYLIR

[7] = target: T2, Bcl-w (Homo sapiens, UniProt Q92843); experiment: Competition fluorescence polarization assay with Bak BH3 peptide, Bcl-w; format: binding; conditions: 0.1~500nM
T2 sequence (Q92843 1-193): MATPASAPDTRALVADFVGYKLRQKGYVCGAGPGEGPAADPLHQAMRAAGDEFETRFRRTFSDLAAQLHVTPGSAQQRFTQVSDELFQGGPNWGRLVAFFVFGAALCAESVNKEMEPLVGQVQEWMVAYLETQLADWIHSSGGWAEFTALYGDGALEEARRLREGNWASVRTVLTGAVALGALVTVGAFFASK

[8] = target: human Bcl-XL protein (Homo sapiens, UniProt Q07817); experiment: Competition fluorescence polarization assay with Bak BH3 peptide, Bcl-XL; format: binding; conditions: purified Bcl-XL 6nM, Bak BH3 peptide 3nM
Sequence of human Bcl-XL protein (Q07817 whole entry): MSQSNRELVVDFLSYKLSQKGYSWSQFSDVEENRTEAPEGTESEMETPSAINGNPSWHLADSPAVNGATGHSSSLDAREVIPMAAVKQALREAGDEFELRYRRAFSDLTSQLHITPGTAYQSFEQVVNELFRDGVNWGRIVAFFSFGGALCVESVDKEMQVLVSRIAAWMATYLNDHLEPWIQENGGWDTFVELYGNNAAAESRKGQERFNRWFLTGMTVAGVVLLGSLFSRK

[9] = test system: normal human bronchial epithelial cells (BEAS-2B); experiment: Cytotoxicity in lung cancer cells versus normal bronchial epithelial cells; format: cell-based
Summary of the method: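 Cells were seeded at 6×10^3–8×10^3 per well, grown overnight, then treated 72 h. Surviving fraction read by sulforhodamine B protein-stain assay. BEAS-2B and A549 were kept in DMEM/F-12 with 10% FBS, and H1299 in RPMI 1640 with 5% FBS plus 5% bovine serum. Lung cancer lines received 0, 0.5, 1, 2, 5, 10 or 30µM.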

[10] = test system: H1299 cells; experiment: Colony formation assay in Bcl-XL shRNA H1299 cells; format: cell-based, human
[11] = test system: A549-P and A549-IRR cells; experiment: Cell growth of A549-P and A549-IRR cells; format: cell-based, human; conditions: colony formation 10 days, SRB 72h
[12] = test system: Nu/Nu nude mice; experiment: In vivo toxicity: body weight, blood analysis, histopathology; conditions: for platelet reduction compared with ABT-737: 30mg/kg/d i.p. for 14 days
Summary of the method: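 Nu/Nu mice given test compound i.p. daily at various doses (dose-finding: 10–50 mg/kg/d up to 25 days, 6 mice/dose; xenograft mice: 30 mg/kg/d for 14 days). Body weight recorded every other day. Terminal cardiac-puncture blood (250 µL, EDTA) under anaesthesia analyzed for WBC, RBC, platelets, ALT, AST, BUN. Organs examined by H&E histology.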

[13] = test system: H1299 lung cancer xenografts; experiment: H1299 lung cancer xenografts in nude mice; format: in vivo; conditions: for anti-tumor efficacy compared with ABT-737: 30mg/kg/d i.p. for 14 days
[14] = test system: Nu/Nu nude mice; conditions: mouse, in vivo, ip
[15] = target: Bcl-XL/Bak (Homo sapiens, UniProt Q07817); experiment: Co-immunoprecipitation of Bcl-XL/Bak in H1299 cells; format: cell-based; conditions: 0.1–5µM, 24 h
Sequence of Bcl-XL/Bak (Q07817 whole entry): as above
Summary of the method: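 H1299 cells treated 24 h with test compound at 0.1–5 µM. Lysates were immunoprecipitated with a Bcl-XL antibody (normal IgG as IP control), and co-precipitated Bak and Bcl-XL were detected by Western blot. Total-lysate Bcl-XL and Bak levels were also blotted.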

[16] = test system: Cyt c release; experiment: Cytochrome c release from mitochondria in H1299 cells; format: cell-based, human
Summary of the method: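 Test compound given to H1299 cells at increasing concentrations (0.1–5µM) for 24 h. Subcellular fractionation separated mitochondrial and cytosolic fractions. Cytochrome c detected in the fractions by Western blot, with prohibitin as the mitochondrial marker.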

[17] = test system: Bak; experiment: Bak oligomerization; format: cell-based, human; conditions: H1299 cells, BMH cross-linking
Summary of the method: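 H1299 cells exposed to increasing test compound concentrations (0.1–5µM) for 24 h. Mitochondria isolated by subcellular fractionation and taken up in PBS (pH7.2) conjugation buffer. BMH and EDTA added to cross-link Bak sulfhydryls, 1 h at room temperature, then DTT quench for 15 min at room temperature. Products resolved by SDS-PAGE and Western blotted with anti-Bak.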

[18] = target: Bcl-XL/Bax (Homo sapiens, UniProt Q07817); experiment: Bcl-XL/Bax complex disruption in cells; format: cell-based
Sequence of Bcl-XL/Bax (Q07817 whole entry): as above

[19] = test system: A549-P and A549-IRR xenografts; experiment: A549-P and A549-IRR lung cancer xenografts in mice; format: in vivo
[20] = test system: Nu/Nu nude mice; experiment: Maximum tolerated dose

| Structure (SMILES) | IC50 ([1]; H157, 72 h, SRB assay) [µM] | binding affinity with Bcl2 [4] | binding affinity with Bfl-1/A1 [5] | binding affinity with Mcl-1 [6] | binding affinity with Bcl-w [7] | Ki [8] [nM] | IC50 ([2]; SRB assay) [µM] | cytotoxicity against lung cancer cells compared to normal human bronchial epithelial cells [9] | IC50 ([3]; H1299, 72 h, SRB assay) [nM] | sensitivity of H1299 cells after depletion of endogenous Bcl-XL [10] | sensitivity of A549-P and A549-IRR cells [11] | platelet reduction compared with ABT-737 [12] | anti-tumor efficacy compared with ABT-737 ([13]; H1299 xenografts) | also measured |
| --- | --- | --- | --- | --- | --- | --- | --- | --- | --- | --- | --- | --- | --- | --- |
| CN(C)CC[C@H](CSc1ccccc1)Nc1ccc(S(=O)(=O)NC(=O)c2ccc(N3CCN(Cc4ccccc4-c4ccc(Cl)cc4)CC3)cc2)cc1[N+](=O)[O-] [ABT-737, reference compound] | – | – | – | – | – | – | – | – | – | – | – | – | – | IC50 ([1]; Homo sapiens, NCI-H157, 72 h): 27.6 ± 1.49 µM; IC50 ([2]; Homo sapiens): 19.4 ± 1.23 µM; IC50 ([3]; Homo sapiens, NCI-H1299, 72 h): 40500 ± 3560 nM |
| CCOc1ccc2nc3cc(N=Nc4ccc(N)nc4N)ccc3c(N)c2c1 [BXI-61] | 5.71 ± 0.49 | very low binding affinities | very low binding affinities | very low binding affinities | very low binding affinities | 14.8 ± 1.54 | 3.17 ± 0.28 | relatively selective cytotoxicity | 1790 ± 120 | significantly reduced the sensitivity | remained sensitive | less effect on platelet than ABT-737 | more potent efficacy against human lung cancer than ABT-737 | normal tissue toxicities ([12]; 40mg/kg/d): without significant normal tissue toxicities except for a slight decrease in platelets; potency against lung cancer in vivo ([13]; 40mg/kg/d): high potency against lung cancer |
| CCOc1ccc(-c2nc3ccc(-c4nc5ccc(N6CCN(C)CC6)cc5[nH]4)cc3[nH]2)cc1 [BXI-72] | 1.87 ± 0.16 | very low binding affinities | very low binding affinities | very low binding affinities | very low binding affinities | 0.9 ± 0.15 | 0.68 ± 0.08 | relatively selective cytotoxicity | 490 ± 120 | significantly reduced the sensitivity | remained sensitive | less effect on platelet than ABT-737 | more potent efficacy against human lung cancer than ABT-737 | maximum tolerated dose (MTD) [14]: 30~40 mg/kg/d; Bcl-XL/Bak dissociation [15]: dose-dependent Bcl-XL/Bak dissociation; Cyt c release from mitochondria [16]: facilitate Cyt c release from mitochondria; Bak oligomerization [17]: facilitated the formation of Bak dimers, trimers and multimers; liver histology ([12]; 50mg): hepatocellular necrosis; ALT, AST, BUN, WBC and RBC ([12]; 10–30mg/kg/d): no significant increases in ALT, AST and BUN or decreases in WBC and RBC; histopathology of normal tissues ([12]; 10–30mg/kg/d): no evidence of normal tissue toxicities; body weight ([12]; 20–30mg/kg): well tolerated without weight loss; ALT, AST and BUN ([12]; 40–50mg/kg/d for two weeks): increases in ALT, AST and BUN; platelets ([12]; increased doses of BXI-72, mice): dose-dependent reduction of platelets; Bcl-XL/Bax complexes [18]: disrupts Bcl-XL/Bax complexes; effect on tumors derived from A549-P and A549-IRR cells ([19]; 20mg/kg/d ×18): repressed tumors derived from both A549-P and A549-IRR cells; normal tissue toxicities ([19]; A549 xenograft mice, 20mg/kg/d): no significant normal tissue toxicities; effect on established lung cancer xenografts ([13]; H1299 xenografts, 10, 20 and 30mg/kg/d i.p. for 14 days): dose-dependent regression; apoptosis in tumor tissues (active caspase 3 IHC) ([13]; H1299 xenografts, 10-30mg/kg/d i.p. 14 days): dose-dependent apoptosis; lethality ([20]; 50mg/kg/d i.p., six mice, within 10 days): uniformly lethal; death ([20]; 10 to 30mg/kg/d i.p., after 25 days of daily administration): no death recorded |
